The source made the active and inactive calls. The calls are words filed in the database; no cut-off is given here.
Tests used:
[1] = Inhibition of Leishmania donovani MetAP1 expressed in Escherichia coli BL21 (DE3) using L-methionine-4-methyl-coumary1-7-amide as substrate preincubated for 30 mins followed by substrate addition and measured at 1 min interval for 30 mins by spectrofluorometric method
How it was run: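 His-tagged LdMetAP1 from pET28a, purified by Ni-NTA and gel filtration. Enzyme preincubated 30 min in metal-supplemented assay buffer with compound. L-Met-AMC added at 125 µM and fluorescence recorded. Percent inhibition taken as the net fluorescence decrease against control reactions; IC50 from a range of compound concentrations.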

[2] = Binding affinity to Leishmania donovani MetAP1 expressed in Escherichia coli BL21 (DE3) by surface plasmon resonance analysis
How it was run: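 Recombinant LdMetAP1 amine-coupled to a CM-5 dextran chip. Running and injection buffer was 1X PBS pH 7.4 with 0.05% P-20. Compounds in 2% DMSO injected over the chip at a range of concentrations to record response units. After solvent correction, kinetics fitted to a 1:1 Langmuir binding model.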

Leishmania donovani [3] = assay: Binding affinity to Leishmania donovani MetAP1 expressed in Escherichia coli BL21 (DE3) assessed as intrinsic fluorescence quenching of tryptophan residues measured after 30 mins by fluorescence spectroscopic method
How it was run: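 LdMetAP1 at 1 µM final in 20 mM Tris-HCl pH 7.5, 50 mM NaCl, incubated with compounds for 30 min at 25°C. Tryptophan fluorescence read at excitation ~295 nm, emission ~300-400 nm. F0/F1 plotted against compound concentration. KSV from linear regression; binding parameters from modified Stern-Volmer plots.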

[4] = Cytotoxicity against mouse embryonic fibroblasts measured after 48 hrs by MTT assay; conditions: Fibroblast
How it was run: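 Mouse embryonic fibroblasts exposed to compounds at 0, 50, 100 and 200 µM for 48 h. MTT solution (5 mg/ml) then added for 4 h at 37°C. Formazan dissolved in DMSO and absorbance read at 570 nm.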

Leishmania donovani [5] = assay: Competitive inhibition of Leishmania donovani MetAP1 expressed in Escherichia coli BL21 (DE3) at 1 to 10 uM using varying levels of L-methionine-4-methyl-coumary1-7-amide as substrate preincubated for 30 mins followed by substrate addition and measured for 30 mins by Lineweaver-burk plot analysis; conditions: dose 1-10 µM, time 60.0 min
Leishmania donovani [6] = assay: Uncompetitive inhibition of Leishmania donovani MetAP1 expressed in Escherichia coli BL21 (DE3) at 1 to 10 uM using varying levels of L-methionine-4-methyl-coumary1-7-amide as substrate preincubated for 30 mins followed by substrate addition and measured for 30 mins by Lineweaver-burk plot analysis; conditions: dose 1-10 µM, time 60.0 min

| Structure (SMILES) | IC50 [1] [µM] | further results |
| --- | --- | --- |
| CC(C)c1ccc(N2C(=O)CSC2c2ccc3cccc(O)c3n2)cc1 (stereo unspecified) | 37.4 |  |
| O=C1CSC(c2ccc3cccc(O)c3n2)N1c1cccc(OC(F)(F)F)c1 (stereo unspecified) | 46.4 |  |
| COc1cccc(N2C(=O)CSC2c2ccc3cccc(O)c3n2)c1 (stereo unspecified) | 39.7 |  |
| Cc1cccc(N2C(=O)CSC2c2ccc3cccc(O)c3n2)c1 (stereo unspecified) | 27.9 |  |
| COc1ccccc1N1C(=O)CSC1c1ccc2cccc(O)c2n1 (stereo unspecified) | 18.4 |  |
| N#Cc1cccc(N2C(=O)CSC2c2ccc3cccc(O)c3n2)c1 (stereo unspecified) | 11.7 | Kd [2]: 0.0154 µM; Activity (Leishmania donovani [3]): Dose-dependent effect; IC50 [4]: > 250 µM; inhibition (Leishmania donovani [5]): Active |
| O=C1CSC(c2ccc3cccc(O)c3n2)N1c1cccc(F)c1 (stereo unspecified) | 8.8 | Kd [2]: 0.000161 µM; inhibition (Leishmania donovani [6]): Active; Activity (Leishmania donovani [3]): Dose-dependent effect; IC50 [4]: 120 µM |
| O=C1CSC(c2ccc3cccc(O)c3n2)N1c1ccc(Oc2ccccc2)cc1 (stereo unspecified) | 43.8 |  |
| COc1cc(N2C(=O)CSC2c2ccc3cccc(O)c3n2)cc(OC)c1OC (stereo unspecified) | 12.9 |  |
| COc1cc(OC)cc(N2C(=O)CSC2c2ccc3cccc(O)c3n2)c1 (stereo unspecified) | 18.4 |  |
| O=C1CSC(c2ccc3cccc(O)c3n2)N1c1ccc(I)cc1 (stereo unspecified) | 252 |  |
| COc1ccc(N2C(=O)CSC2c2ccc3cccc(O)c3n2)cc1OC (stereo unspecified) | 26.4 |  |

The next lines start with results.

| IC50 [1] [µM] | Structure (SMILES) | further results |
| --- | --- | --- |
| 45.5 | O=C1CSC(c2ccc3cccc(O)c3n2)N1c1ccc(F)cc1 (stereo unspecified) |  |
| 1.31 | Cc1ccc(N2C(=O)CSC2c2ccc3cccc(O)c3n2)cc1 (stereo unspecified) | Kd [2]: 0.0215 µM; Activity (Leishmania donovani [3]): Dose-dependent effect; IC50 [4]: > 200 µM; inhibition (Leishmania donovani [5]): Active |
| 79.9 | O=C1CSC(c2ccc3cccc(O)c3n2)N1c1ccccc1 (stereo unspecified) |  |
| 54.1 | O=C1CSC(c2ccc3cccc(O)c3n2)N1c1ccc(C(F)(F)F)cc1 (stereo unspecified) |  |
| 62.5 | COc1ccc(N2C(=O)CSC2c2ccc3cccc(O)c3n2)cc1 (stereo unspecified) |  |
| 36.8 | O=C1CSC(c2ccc3cccc(O)c3n2)N1c1ccc(Br)cc1 (stereo unspecified) |  |
| 1.1 | O=C1CSC(c2ccc3cccc(O)c3n2)N1c1ccc(Cl)cc1 (stereo unspecified) | Kd [2]: 0.015 µM; Activity (Leishmania donovani [3]): Dose-dependent effect; IC50 [4]: > 200 µM; inhibition (Leishmania donovani [5]): Active |
| 46.1 | O=C1CSC(c2ccc3cccc(O)c3n2)N1c1cccc(Br)c1 (stereo unspecified) |  |

— ChEMBL document CHEMBL4715836, “Synthesis and characterization of quinoline-carbaldehyde derivatives as novel inhibitors for leishmanial methionine aminopeptidase 1” (Eur J Med Chem, 2020)
